Consider 14 molecules from ChEMBL document CHEMBL1122791, “Inhibition of arabinose 5-phosphate isomerase. An approach to the inhibition of bacterial lipopolysaccharide biosynthesis” (J Med Chem, 1984).

The subject of series [1] is arabinose 5-phosphate isomerase (Escherichia coli). In words: Inhibitory activity against Arabinose-5-phosphate isomerase at a concentration of 6 mM; Not active.
Series [2] deals with T1, Arabinose 5-phosphate isomerase KdsD (Salmonella typhimurium (strain LT2 / SGSC1412 / ATCC 700720), UniProt Q8ZLS1).
T1 sequence (Q8ZLS1 whole entry): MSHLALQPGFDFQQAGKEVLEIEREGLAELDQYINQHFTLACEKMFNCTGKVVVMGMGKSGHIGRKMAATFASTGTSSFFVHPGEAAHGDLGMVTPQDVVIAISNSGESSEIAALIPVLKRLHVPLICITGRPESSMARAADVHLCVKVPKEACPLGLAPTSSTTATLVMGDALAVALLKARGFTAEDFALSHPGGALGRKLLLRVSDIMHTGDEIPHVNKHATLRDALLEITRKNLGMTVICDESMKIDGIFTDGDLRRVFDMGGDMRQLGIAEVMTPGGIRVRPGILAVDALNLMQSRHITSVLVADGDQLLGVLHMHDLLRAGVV
In words: Inhibitory activity against Arabinose-5-phosphate isomerase; Interfered. Summed up: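 Isomerase from E. coli B cells, purified 50-fold. Inhibitor and enzyme were preincubated 2 min at 37 °C in 0.1 M histidine buffer, pH 7.5. The reaction was started with 10 mM (stock) D-arabinose 5-phosphate or D-ribulose 5-phosphate. It was stopped at 0, 3, 6, 9 and 12 min with cysteine HCl, then H2SO4. Ketose was read at 540 nm by carbazole colour (30 min, 37 °C).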

Series [3] deals with arabinose 5-phosphate isomerase (Escherichia coli). In words: Inhibitory activity against Arabinose-5-phosphate isomerase; Not active.
Series [4] addresses arabinose 5-phosphate isomerase (Escherichia coli) (UniProt P45395). In words: Inhibitory activity against Arabinose-5-phosphate isomerase at a concentration of 2.4 mM; Not active.
The subject of series [5] is arabinose 5-phosphate isomerase (Escherichia coli). In words: Inhibitory activity against Arabinose-5-phosphate isomerase at a concentration of 2 mM; Not active.
Series [6] has the same test system. In words: Inhibitory activity against Arabinose-5-phosphate isomerase at a concentration of 5 mM; Not active.
Series [7] shares this test system. In words: Inhibitory activity against Arabinose-5-phosphate isomerase; Unstable.
For series [8] the test system is unchanged. In words: Inhibitory activity against Arabinose-5-phosphate isomerase at a concentration of 1.5 mM; Not active.
Series [9] deals with arabinose 5-phosphate isomerase (Escherichia coli) (UniProt P45395). In words: Inhibitory activity against Arabinose-5-phosphate isomerase at a concentration of 12 mM; Not active.
The test system of series [10] is arabinose 5-phosphate isomerase (Escherichia coli). In words: Inhibitory activity against Arabinose-5-phosphate isomerase at a concentration of 5 mM; NA = not active at 5.
Series [11] deals with arabinose 5-phosphate isomerase (Escherichia coli) (UniProt P45395). In words: Inhibitory activity against Arabinose-5-phosphate isomerase at a concentration of 3 mM; Not active.
The test system of series [12] is arabinose 5-phosphate isomerase (Escherichia coli). In words: Inhibitory activity against Arabinose-5-phosphate isomerase at a concentration of 6 mM.
Compound in series [13]: O=P(O)(O)OC[C@H]1O[C@@H](O)[C@@H](O)[C@@H]1O
In words: Inhibitory activity against Arabinose-5-phosphate isomerase. The following applies: Escherichia coli B.

As a reminder, the inhibition is the percentage by which the read-out fell short of the control. As usually defined, the Km is the concentration of substrate that gives half-maximal velocity.

The source made the active and inactive calls. No cut-off for these calls is given here.

arabinose 5-phosphate isomerase (Escherichia coli) (UniProt P45395), sequence (P45395 whole entry, looked up): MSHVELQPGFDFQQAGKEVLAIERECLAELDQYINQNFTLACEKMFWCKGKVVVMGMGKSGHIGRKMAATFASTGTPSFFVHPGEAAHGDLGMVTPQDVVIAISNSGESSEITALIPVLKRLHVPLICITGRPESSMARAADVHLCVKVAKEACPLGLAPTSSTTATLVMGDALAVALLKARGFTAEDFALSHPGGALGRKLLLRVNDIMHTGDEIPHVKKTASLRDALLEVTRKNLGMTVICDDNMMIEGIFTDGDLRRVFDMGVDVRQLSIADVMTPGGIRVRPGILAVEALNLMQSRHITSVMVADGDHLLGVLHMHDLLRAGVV

For `O=P(O)(O)OCC1OC(O)C(O)C1OCc1ccccc1` (stereo not given), in [1], the inhibition entry is “inactive”.

As to `O=[N+]([O-])OC[C@H]1O[C@H](O)[C@@H](O)[C@@H]1O`, the “I 50” value in series [2] was “Interfered”.

As for `O=C(O)C(=O)OC[C@H]1OC(=O)[C@H](O)[C@@H]1O`, the inhibition result in series [3] was “inactive”.

`O=P(O)(O)OCC(O)C(O)C(O)C(O)CO` (stereo not given): the inhibition entry in series [1] and in series [4] was “inactive” each time.

On to `O=P(O)(O)OCC1OC(O)CC1O` (stereo not given), for which, in series [5], the inhibition result was “inactive”.

For `O=C1O[C@H](CO)[C@@H](O)[C@H]1O`, the inhibition result in series [1] is “inactive”.

Regarding `O=P(O)(O)OCC1OC(O)C(F)C1O` (stereo not given), the inhibition result in series [6] was “inactive”.

Regarding `CC(=O)CC(=O)OC[C@H]1O[C@H](O)[C@@H](O)[C@@H]1O`, the “I 50” value in [7] is listed as “Unstable”.

Consider `O=P(O)(O)OCC(O)C(O)CCO` (stereo not given), for which, in [8], the inhibition result was “inactive”.

Take `NS(=O)(=O)OC[C@H]1OC(=O)[C@H](O)[C@@H]1O`: the inhibition entry in [9] is “inactive”.

Regarding `C[C@H]1OC(O)[C@H](O)[C@H]1O` (stereo not given in full), in [10], the inhibition entry was “inactive”.

As for `COC1C(COP(=O)(O)O)OC(O)C1O` (stereo not given), in series [11], the inhibition result was “inactive”.

The molecule `O=C1O[C@H](CCl)[C@@H](O)[C@H]1O` returned an inhibition in [12] of 12%.

B1: Arabinose 5-phosphate isomerase KdsD (Salmonella typhimurium (strain LT2 / SGSC1412 / ATCC 700720)), Q8ZLS1 (protein)
chain: MSHLALQPGFDFQQAGKEVLEIEREGLAELDQYINQHFTLACEKMFNCTGKVVVMGMGKSGHIGRKMAATFASTGTSSFFVHPGEAAHGDLGMVTPQDVVIAISNSGESSEIAALIPVLKRLHVPLICITGRPESSMARAADVHLCVKVPKEACPLGLAPTSSTTATLVMGDALAVALLKARGFTAEDFALSHPGGALGRKLLLRVSDIMHTGDEIPHVNKHATLRDALLEITRKNLGMTVICDESMKIDGIFTDGDLRRVFDMGGDMRQLGIAEVMTPGGIRVRPGILAVDALNLMQSRHITSVLVADGDQLLGVLHMHDLLRAGVV
As to B1, the Km in series [13] came to 200 µM.
